Assay outcomes: PubChem, several laboratories
Sampled rows, rich in hits. Any-hit rate of the full collection: about 2.1%.
ZTA DNA inh: ZTA (EBV) inhibition in EBNA-1 counter-screen; ZTA-DNA binding, fluorescence polarization; inhibition, % at 11 µM; 0.15% of 320,000 active; P03206; AID 2234; in the data active = inhibition above about 33%
EBNA-1 inh: blocks EBNA-1 binding to DNA | EBNA-1 DNA binding, fluorescence polarization | AID 1950 | inhibition, % at 14.8 µM | 0.34% of 300,000 active; in the data active = inhibition above about 28%
PABP FP inh: blocks human PABP binding to poly(A) RNA. fluorescence polarization. inhibition, % at 35 µM. 1% of 290,000 active. AID 2014;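 also: calls also rest on retests at 20 µM and on dose response follow-up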
MLLE-PAM2 inh: blocks PAM2 peptide binding to the PABP1 MLLE domain | P11940 | GST-MLLE / FITC-PAM2 fluorescence polarization | inhibition, % at 20 µM | 0.36% of 360,000 active; in the data active = inhibition above about 35%, passing the limit was not always enough;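 also: plate controls were DMSO wells with GST-MLLE for no effect and wells lacking GST-MLLE protein for full effect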
eIF4H inh: inhibitors of RNA binding by human eIF4H | inhibition, % at 35 µM | Q15056 | 0.94% of 290,000 active | eIF4H fluorescence polarization binding assay;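 also: calls also rest on retests at 20 µM and on dose response follow-up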
NS3 helicase inh: HCV NS3 helicase inhibition. NS3 helicase DNA unwinding, Cy5 molecular beacon fluorescence. 0.56% of 290,000 active. inhibition, % at 10.9 µM;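 active = inhibition above the mean of all tested compounds plus 3 SD, set per campaign, cut at about 35% in these data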;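 also: 0% = DMSO wells and 100% = thioflavine S control wells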
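System: Hepatitis C virus NS3 helicase domain fragment enzyme | Reagent: Annealed dual-labelled DNA beacon duplex, ATP-started | Compound dosing: 10.9 µM single point, 0.8% DMSO | Incubation: 1 h reaction at 25 °C, ATP-initiated | Technique: Cy5 fluorescence | Evaluation: Percent inhibition from t60/t0 fluorescence ratio | Benchmarks: Low DMSO, high thioflavine S at 110 µM | Replication: Singlicate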
Active calls of the source: *; ? = inconclusive; . = no result shown; + = active, no number; ! = a repeat was not active. Unless noted, no rule for the calls is given here.

SMILES	ZTA DNA inh	EBNA-1 inh	PABP FP inh	MLLE-PAM2 inh	eIF4H inh	NS3 helicase inh
Cc1ccc(S(=O)(=O)CCC(=O)Nc2cccc(C)c2)cc1	3	-7	-4	-14	-5	0
Cc1cc(C)c(S(=O)(=O)N2CCN(CCN3C(=O)c4cccc5cccc(c45)C3=O)CC2)cc1[N+](=O)[O-]	.	.	9	.	9	-2
Clc1ccc(-c2nc3ncccn3c2Nc2ccc3c(c2)OCO3)cc1	-1	-11	54*	-2	61*	23
N#C/C(=C\c1ccc([N+](=O)[O-])o1)C(=O)Nc1ccc(F)cc1	79*	37*	44	-54	45	43*
Cc1cc(C)cc(Nc2ccc(C(=O)O)cc2N)c1	-3	-4	+	13	54*	30
O=C1CC(c2ccccc2)Cc2nc(N3CCc4ccccc4C3)ncc21 (stereo not given)	10	13	-5	56*	-10	-4
N#C/C(=C/c1cccc(C(F)(F)F)c1)c1nc(CCN2C(=O)c3ccccc3C2=O)cs1	2	0	-16	-5	-8	-10
O=C1/C(=C/c2ccc3c(c2)OCO3)Oc2cc(OCC(=O)N3CCC[C@H]3C(=O)O)ccc21	0	0	10	-23	-4	21
COc1ccc(Cc2c(O)nc(SCC(=O)NC34CC5CC(CC(C5)C3)C4)[nH]c2=O)cc1	7	-2	4	41*!	-4	7
O=C(NC(=S)Nc1ccccc1Br)c1ccco1	-16	-2	4	45*	-9	8
c1ccc(C[n+]2csc3ccccc32)cc1	4	7	10	43*	-12	0
CC(C)NC(=S)N/N=C1\CCCCc2ccccc21	7	5	-7	2	6	-4
O=C1NC(=S)S/C1=C/c1ccc(N2CCOCC2)o1	9	2	1.3*	-88	87*	17
O=c1c2c(nc3cc(-c4ccc(Cl)cc4)[nH]n13)CCS2	22	11	0.7*	5	?	35
CCOC(=O)C(C)NC(=O)C(NC(=O)C1CCC(CC)CC1)C(C)C (stereo not given)	-4	1	0	13	-18	-1
CCOC(=O)C1=C(C)N=c2s/c(=C/c3ccc(OCC(=O)O)cc3)c(=O)n2C1c1ccc(SC)cc1 (stereo not given)	.	.	43*	-129	63*	29
COCCCNc1nnc(Cc2ccccc2)c2ccccc12	4	-14	-3	-17	4	-19
Cc1ccc(C(NC(=O)c2ccccc2)C(Cl)Cl)cc1 (stereo not given)	9	5	8	-1	-5	6
COc1ccc(Br)cc1C1NC(=O)c2c(sc3c2CCN(C)C3)N1 (stereo not given)	.	.	64*	-33	100*	.
NC(=O)c1c(NC(=O)c2cccc(N3C(=O)CCC3=O)c2)sc2c1CCCCC2	-9	-2	-6	16	-4	-19
Cn1c(=O)[nH]c(=O)c2c1nc(NCCCn1ccnc1)n2Cc1ccccc1	18	-12	5	-16	7	6
C#CCOCCOCCOCCNc1nc(N2CCN(C(=O)CCCCCCCCCCNC(=O)[C@H]([C@@H](C)CC)n3cc(CCCCN=C(N)N)nn3)CC2)nc(N2CCN(C(=O)CCCCCCCCCCNC(=O)[C@H](CCCCN)n3cc(C[C@@H](C)CC)nn3)CC2)n1	126*	3	.	.	.	.
CCCN1CCc2[nH]c(=S)[nH]c(=O)c2C1	3	-16	5	47*	7	8
Oc1c(N=Nc2nn[nH]n2)ccc2ccccc12	.	.	.	47*	.	.
O=C(Nc1nc2ccccc2n1Cc1ccc(Cl)cc1)c1ccco1	6	20	-3	-11	-7	5
O=C(NC(=S)Nc1ccc(CN2CCCCC2)cc1)c1ccco1	4	-7	5	36*	-8	3
O=C(NC(=S)NNS(=O)(=O)c1ccccc1)c1ccccc1[N+](=O)[O-]	9	12	8	45*	20	2
Cn1c(=O)oc2cc(S(=O)(=O)N3CCN(c4cccc(Cl)c4)CC3)ccc21	24	-4	112*	-7	103*	11
Cc1ccc(NC(=O)CN2C(=O)S/C(=C/c3ccc(-c4cccc(C(=O)O)c4)o3)C2=O)cc1	.	.	35*	-18	57	21
Oc1c(C(c2ccco2)N2CCOCC2)sc2ncnn12 (stereo not given)	2	10	124*	8	130	0
